Screening results as filed in PubChem BioAssay.
MC4R ag barr: agonists of human melanocortin 4 receptor (MC4R) beta-arrestin. P32245. U2OS MC4R beta-arrestin complementation, luminescence; percent of melanotan II response, DMSO zero. activation, % at 8.9 µM. 0.98% of 360,000 active;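 active = activation above a per-plate cutoff, the mean activation of sample wells on that plate plus 3 SD, cut at about 8% in these data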
MC4R antag cAMP: blocks human MC4R cAMP signaling; P32245; MC4R-expressing cells, MTII-stimulated cAMP, LANCE TR-FRET; 0.48% of 360,000 active; AID 540295; inhibition, % at 6.5 µM;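 active = inhibition above its plate's cutoff, the mean of tested wells on that plate plus 3 SD, cut at about 29% in these data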;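 also: 0% = Melanotan II alone and 100% = Melanotan II plus saturating MCL0020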
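Assay system: U2OS cells stably expressing human melanocortin 4 receptor (MC4R) / Dosing: 6.5 µM / Timing: compound 30 min, challenge 1 h, detection 1 h / Measured by: Eu-cAMP/anti-cAMP TR-FRET, emission 671 nm / Replicates: singlicate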
TbMetRS inhib: Trypanosoma brucei MetRS inhibition | purified T. brucei MetRS, ATP depletion, Kinase-Glo luminescence | 0.4% of 360,000 active | inhibition, % at 11.9 µM;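 active = inhibition above a per-plate cutoff of the control wells' mean inhibition plus 3 SD, cut at about 5.5% in these data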;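 also: 0% = DMSO wells median and 100% = median of wells with control inhibitor compound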
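Dosing: 11.9 µM compound single dose, 0.9% DMSO; Assay system: purified T. brucei MetRS enzyme; Measured by: Kinase-Glo luciferase luminescence reporting remaining unconsumed ATP; Schedule: 15 min plus 2 h at 25 °C.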
NLRP3 yeast inh: NALP3 inhibition in yeast | 0.39% of 330,000 active | AID 2825 | inhibition, % at 10 µM | Yeast reconstituted NLRP3/ASC/caspase-1, beta-gal luminescence, 24 h;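 active = inhibition of 50% or more; inactive = inhibition below 50%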;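 also: plate controls were induced DMSO wells for no effect and uninduced yeast grown without galactose for full effect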
NALP1 yeast inh: blocks the NALP1 inflammasome reconstituted in yeast | S. cerevisiae NALP1/ASC/caspase-1 growth, X-gal OD620, 72 h | inhibition, % at 10 µM | 0.61% of 280,000 active; in the data active = inhibition mostly above about 24%, no sharp cut-off; inactive = mostly below about 32%
A1 inh: inhibitors of the anti-apoptotic protein A1, read as caspase activation; 0.066% of 330,000 active; caspase activation, % (concentration not given with the values); AID 2462; MEF A1-2A-BIM cells, Caspase-Glo 3/7 luminescence, 3 h; percent of clofoctol response, vehicle zero;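 active = over half of replicate activation scores above 10%, or exactly half above 10 with the replicate mean above 10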
MC4R barr conf: human MC4R beta-arrestin agonism confirmation. shares compounds with MC4R ag barr. U2OS MC4R beta-arrestin recruitment, luminescence; scaled DMSO 0%, Melanotan II 100%. activation, % at 8.9 µM. 31% of 2,400 active. AID 602192;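 active = mean activation across replicates above the hit cutoff set in the earlier primary screen, cut at about 8% in these data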
MOR-DOR barr ag: activates mu-delta opioid heterodimer, MC4R agonist counter-screen. shares compounds with MC4R ag barr. U2OS PathHunter beta-arrestin, beta-gal luminescence; percent of deltorphin B response, DMSO zero. activation, % at 9.2 µM. 5.8% of 2,400 active. AID 602194;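 active = mean activation across replicates exceeds the hit threshold derived in the earlier primary screen, cut at about 18% in these data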;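 also: 100% = deltorphin B at 0.9 µM final and 0% = DMSO alone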
An asterisk follows results filed as active; x = no result given. Rows were chosen to be rich in hits. Some 2.5% of all compounds tested hit in one or more screens of this group.

SMILES	MC4R ag barr	MC4R antag cAMP	TbMetRS inhib	NLRP3 yeast inh	NALP1 yeast inh	A1 inh	MC4R barr conf	MOR-DOR barr ag
CC(=O)Nc1ccc(C(=O)CSc2nnc(-c3ccccc3F)n2CCc2ccccc2)cc1	0	-1	0	x	x	x	x	x
CCOc1ccc(OCC)c(NC(=O)CSc2nc3cccnc3n2C)c1	-1	1	0	9	44	1	x	x
COc1ccc(C2=NN(C(=O)CCC(=O)O)C(c3ccc(OC)cc3)C2)cc1 (stereo not drawn)	0	1	-1	4	13	1	x	x
Cc1nc(NC(=O)CSc2nc3cccnc3n2Cc2ccccc2)sc1C	26*	-3	0	-5	13	0	3	8
O=C(COC(=O)/C=C/c1cccc(Cl)c1)Nc1ccc(N2CCOCC2)cc1	9.8*	-3	0	5	x	-1	0	8
Cc1cc(OC(C)C(=O)NCc2ccccn2)c2c(C)c(Cc3ccccc3)c(=O)oc2c1 (stereo not drawn)	11*	11	-1	22	23	1	1	2
O=C(Nc1cccc(-n2cnnn2)c1)c1cc(Cl)nc(Cl)c1	-2	2	0	16	26	-1	x	x
Clc1ccc(Cl)c(OCCCCNCc2ccccc2)c1	10*	-2	-2	22	46	1	16*	11
CC1C(=O)CC2C3(C)CCC2(C(C)C(=O)O)C(=O)C13 (stereo not drawn)	-1	9	0	x	x	x	x	x
O=C(CC(=O)c1ccccc1)CS(=O)(=O)c1ccccc1	-1	3	0	x	x	x	x	x
CCc1ccc(C(C)NC(=O)c2cccs2)cc1 (stereo not drawn)	2	7	-1	20	x	0	x	x
CSc1ccc(CCNC(=O)CSc2ccsc2[N+](=O)[O-])cc1	11*	0	-2	6	-8	0	3	12
CCC(C)C(=O)Nc1nc2ccc(OC)cc2s1 (stereo not drawn)	1	9	0	32	17	-2	x	x
COCC(=O)Nc1c(C(=O)Nc2ccccc2OC)oc2ccccc12	22*	3	0	9	x	1	3	5
COc1ccc(/C=N/NC(=S)Nc2cc(C(F)(F)F)ccc2Cl)cc1	24*	-8	0	13	-11	0	2	4
O=C(CCCCn1c(=O)c2ccccc2n(Cc2ccc(Cl)cc2)c1=O)NCc1ccco1	12*	-4	-1	3	25	2	0	4
O=C(NC(=S)Nc1ccc2nc[nH]c2c1)c1ccccc1	-3	2	0	12	-4	-5	x	x
COc1cccc(C(=O)Nc2ccc(NC(=O)c3cc4ccccc4o3)c(OC)c2)c1	10*	-2	-1	1	24	0	6	11
COc1cccc(/C=C2\SC(=S)N(CCC(=O)NCCc3ccc(O)cc3)C2=O)c1	35*	15	1	25	16	0	-3	3
COc1cc2nc(N3CCNCC3)nc(N)c2cc1OC	2	11	-2	13	9	0	x	x
O=C1CC(SC(=NCc2ccc3c(c2)OCO3)Nc2ccccc2)C(=O)N1c1ccccc1 (stereo not drawn)	21*	5	0	26	-10	0	1	9
CC(=O)Nc1cccc(-c2cc(NC(C)=O)c3ncc(-c4ccc(F)cc4)n3c2)c1	17*	5	0	x	x	x	11*	1
O=S(=O)(Nc1ccc(Br)cc1)c1cccc(NS(=O)(=O)c2cccs2)c1	-1	3	0	x	x	x	x	x
COc1ccc(NC(=O)/C(C#N)=C/c2ccc[nH]2)c(OC)c1	10*	-3	0	14	7	0	-2	12
